Key:
[1] = test system: HL-60(TB); assay: Growth inhibition of human HL-60(TB) cells after 48 hrs by SRB assay; assay type: functional; details: HL-60, 48 h
[2] = test system: HOP-62; assay: Growth inhibition of human HOP62 cells after 48 hrs by SRB assay; assay type: functional; details: HOP-62, 48 h
Summary of the method: (§1)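 NCI 60-panel five-dose assay at 0.01, 0.1, 1, 10 and 100 μM. Cells in RPMI 1640 with 5% FBS and 2 mM L-glutamine, preincubated 24 h, with time-zero plates TCA-fixed. Drug exposure 48 h at 37 °C. Read by SRB staining at 515 nm. GI50 is the concentration where [(Ti−Tz)/(C−Tz)]×100 = 50, taken from log concentration versus % growth curves.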

[3] = test system: NCI-H322M; assay: Growth inhibition of human NCI-H322M cells after 48 hrs by SRB assay; assay type: functional; summary of the method: as §1
[4] = test system: HT-29; assay: Growth inhibition of human HT-29 cells after 48 hrs by SRB assay; assay type: functional; details: HT-29, 48 h; summary of the method: as §1
[5] = test system: SF-295; assay: Growth inhibition of human SF295 cells after 48 hrs by SRB assay; assay type: functional; details: SF-295, 48 h; summary of the method: as §1
[6] = test system: SNB-19; assay: Growth inhibition of human SNB19 cells after 48 hrs by SRB assay; assay type: functional; details: SNB-19, 48 h
Summary of the method: (§2)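 NCI-60 panel cells grown in RPMI 1640 with 5% FBS and 2 mM L-glutamine, then seeded at 5000–40,000 cells/well by doubling time and preincubated for 24 h. Compound in DMSO was tested either at 10^-5 M alone or at 0.01–100 μM in five doses, for 48 h at 37 °C. Cells were fixed with cold TCA (10% final), stained with SRB, and read at 515 nm. GI50 was taken from % growth relative to time-zero and control wells.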

[7] = test system: SNB-75; assay: Growth inhibition of human SNB75 cells after 48 hrs by SRB assay; assay type: functional; details: SNB-75, 48 h; summary of the method: as §2
[8] = test system: U-251; assay: Growth inhibition of human U251 cells after 48 hrs by SRB assay; assay type: functional; details: U-251, 48 h; summary of the method: as §2
[9] = test system: M14; assay: Growth inhibition of human M14 cells after 48 hrs by SRB assay; assay type: functional; details: M14, 48 h; summary of the method: as §1
[10] = test system: OVCAR-3; assay: Growth inhibition of human OVCAR3 cells after 48 hrs by SRB assay; assay type: functional; details: OVCAR-3, 48 h; summary of the method: as §1
[11] = test system: NCI/ADR-RES; assay: Growth inhibition of human NCI/ADR-RES cells after 48 hrs by SRB assay; assay type: functional; summary of the method: as §1
[12] = test system: SK-OV-3; assay: Growth inhibition of human SKOV3 cells after 48 hrs by SRB assay; assay type: functional; details: SK-OV-3, 48 h; summary of the method: as §2
[13] = test system: A498; assay: Growth inhibition of human A498 cells after 48 hrs by SRB assay; assay type: functional; details: A498, 48 h; summary of the method: as §1
[14] = test system: CAKI-1; assay: Growth inhibition of human Caki1 cells after 48 hrs by SRB assay; assay type: functional; details: CAKI-1, 48 h; summary of the method: as §1
[15] = test system: UO-31; assay: Growth inhibition of human UO31 cells after 48 hrs by SRB assay; assay type: functional; details: UO-31, 48 h; summary of the method: as §2
[16] = test system: MDA-MB-231; assay: Growth inhibition of human MDA-MB-231 cells after 48 hrs by SRB assay; assay type: functional; details: MDA-MB-231, 48 h; summary of the method: as §1
[17] = Growth inhibition of human Hs 578T cells after 48 hrs by SRB assay; assay type: functional; summary of the method: as §1
[18] = test system: T47D; assay: Growth inhibition of human T47D cells after 48 hrs by SRB assay; assay type: functional; summary of the method: as §2
[19] = test system: NCI-H226; assay: Cytotoxicity against human NCI-H226 cells after 48 hrs by SRB assay; assay type: cell-based; details: nci-h226, 48 h
Summary of the method: (§3)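 NCI-60 five-dose screen in RPMI 1640 with 5% FBS and 2 mM L-glutamine; 5000–40,000 cells/well, 24 h pre-incubation. DMSO stocks diluted to 0.01, 0.1, 1, 10 and 100 μM final; 48 h at 37 °C, 5% CO2. Fixed with TCA (10% final adherent, 16% suspension), stained with 0.4% SRB, A515. GI50, TGI and LC50 taken from time-zero, control and test absorbances.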

[20] = test system: EKVX; assay: Cytotoxicity against human EKVX cells after 48 hrs by SRB assay; assay type: cell-based; summary of the method: as §3
[21] = test system: SR; assay: Cytotoxicity against human SR cells after 48 hrs by SRB assay; assay type: cell-based
Summary of the method: (§4)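 NCI-60 five-dose screen. Cells grown in RPMI 1640 with 5% FBS and 2 mM L-glutamine and pre-incubated 24 h; a time-zero plate is TCA-fixed. Drug added at 0.01, 0.1, 1, 10 and 100 µM (DMSO stock) for 48 h at 37 °C, 5% CO2. Fixed with cold TCA (10% final for adherent, 16% for suspension cells), stained with 0.4% SRB, A515. GI50, TGI and LC50 taken from dose-response curves.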

[22] = test system: CCRF-CEM; assay: Cytotoxicity against human CCRF-CEM cells after 48 hrs by SRB assay; assay type: cell-based; summary of the method: as §3
[23] = test system: HCC 2998; assay: Cytotoxicity against human HCC2998 cells after 48 hrs by SRB assay; assay type: cell-based; details: hcc 2998, 48 h; summary of the method: as §3
[24] = test system: HCT-15; assay: Cytotoxicity against human HCT15 cells after 48 hrs by SRB assay; assay type: cell-based; details: hct-15, 48 h; summary of the method: as §3
[25] = test system: SK-MEL-28; assay: Cytotoxicity against human SK-MEL-28 cells after 48 hrs by SRB assay; assay type: cell-based; details: sk-mel-28, 48 h; summary of the method: as §3
[26] = test system: UACC-257; assay: Cytotoxicity against human UACC257 cells after 48 hrs by SRB assay; assay type: cell-based; details: uacc-257, 48 h; summary of the method: as §4
[27] = test system: UACC-62; assay: Cytotoxicity against human UACC62 cells after 48 hrs by SRB assay; assay type: cell-based; details: uacc-62, 48 h; summary of the method: as §4
[28] = test system: OVCAR-5; assay: Cytotoxicity against human OVCAR5 cells after 48 hrs by SRB assay; assay type: cell-based; details: ovcar-5, 48 h; summary of the method: as §3
[29] = test system: OVCAR-8; assay: Cytotoxicity against human OVCAR8 cells after 48 hrs by SRB assay; assay type: cell-based; details: ovcar-8, 48 h; summary of the method: as §3
[30] = test system: NCI/ADR-RES; assay: Cytotoxicity against human NCI/ADR-RES cells after 48 hrs by SRB assay; assay type: cell-based; summary of the method: as §3
[31] = test system: SK-OV-3; assay: Cytotoxicity against human SKOV3 cells after 48 hrs by SRB assay; assay type: cell-based; details: sk-ov-3, 48 h; summary of the method: as §3
[32] = test system: 786-0; assay: Cytotoxicity against human 786-0 cells after 48 hrs by SRB assay; assay type: cell-based; details: 786-0, 48 h; summary of the method: as §3
[33] = test system: CAKI-1; assay: Cytotoxicity against human Caki1 cells after 48 hrs by SRB assay; assay type: cell-based; details: caki-1, 48 h; summary of the method: as §3
[34] = test system: TK-10; assay: Cytotoxicity against human TK10 cells after 48 hrs by SRB assay; assay type: cell-based; details: tk-10, 48 h; summary of the method: as §4
[35] = test system: UO-31; assay: Cytotoxicity against human UO31 cells after 48 hrs by SRB assay; assay type: cell-based; details: uo-31, 48 h; summary of the method: as §4

Question: Which results are given for O=c1c2ccccc2nc(-c2ccco2)n1/N=C/c1ccccc1Cl?
Answer: GI50 [1]: 23.8 µM; TGI [1]: > 100 µM; GI50 [2]: 3.56 µM; TGI [2]: 13.7 µM; GI50 [3]: 4.11 µM; TGI [3]: 76.9 µM; GI50 [4]: 3.42 µM; TGI [4]: > 100 µM; GI50 [5]: 3.26 µM; TGI [5]: > 100 µM; GI50 [6]: 6.34 µM; TGI [6]: 12.8 µM; GI50 [7]: 4.1 µM; TGI [7]: 7.51 µM; GI50 [8]: 4.12 µM; TGI [8]: 32.3 µM; GI50 [9]: 10.8 µM; TGI [9]: > 100 µM; GI50 [10]: 4.12 µM; TGI [10]: 6.87 µM; GI50 [11]: 2.45 µM; TGI [11]: 8.78 µM; GI50 [12]: 3.68 µM; TGI [12]: 14.8 µM; GI50 [13]: 5.76 µM; TGI [13]: 16.7 µM; GI50 [14]: 7.99 µM; TGI [14]: 34.8 µM; GI50 [15]: 6.12 µM; TGI [15]: > 100 µM; GI50 [16]: 3.13 µM; TGI [16]: 7.84 µM; GI50 [17]: 15.2 µM; TGI [17]: > 100 µM; GI50 [18]: 6.89 µM; TGI [18]: > 100 µM; LC50 [19]: > 100 µM; LC50 [20]: > 100 µM; LC50 [21]: > 100 µM; LC50 [22]: > 100 µM; LC50 [23]: > 100 µM; LC50 [24]: > 100 µM; LC50 [25]: > 100 µM; LC50 [26]: > 100 µM; LC50 [27]: > 100 µM; LC50 [28]: > 100 µM; LC50 [29]: > 100 µM; LC50 [30]: 52.7 µM; LC50 [31]: > 100 µM; LC50 [32]: > 100 µM; LC50 [33]: > 100 µM; LC50 [34]: > 100 µM; LC50 [35]: > 100 µM
